Test results: ChEMBL document CHEMBL4145683, “Total Synthesis and Structure-Activity Relationships Study of Odilorhabdins, a New Class of Peptides Showing Potent Antibacterial Activity” (J Med Chem, 2018)
Converted amounts (≈) assume the structure as drawn. Positions of bridges follow the written chain, without caps; N, C: chain ends. Non-standard residues stand in square brackets, D forms with d. Residues, ends and D or L forms follow the SMILES beside them. *: point of attachment. Dab(3S-OH) = NC[C@H](O)[C@H](N)C(=O)O; ΔZArg = N=C(N)NCC/C=C(\N)C(=O)O; aThr = C[C@H](O)[C@H](N)C(=O)O; dOrn = NCCC[C@@H](N)C(=O)O; X1 = CC[C@H](C)CCCCC(=O)*; Dab = NCC[C@H](N)C(=O)O; NH(CH2)4NH2 = NCCCCN*

Assays:
Klebsiella pneumoniae [1] = test: Antimicrobial activity against Klebsiella pneumoniae ATCC 43816 by broth microdilution method; format: functional
Outline: (§1)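 Broth microdilution MIC per CLSI M07-A10, with inoculum prepared by direct colony suspension. Reference strains were from ATCC and NCTC.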

Enterobacter cloacae = test: Antimicrobial activity against Enterobacter cloacae ATCC BAA-2468 by broth microdilution method; format: functional
Klebsiella pneumoniae [2] = test: Antimicrobial activity against Klebsiella pneumoniae NCTC 13438 by broth microdilution method; format: functional; outline: as §1
[3] = Inhibition of mammalian protein synthesis in rabbit reticulocyte lysate system incubated for 1 hr by mammalian cell-free transcription-translation assay; parameters: species or system Oryctolagus cuniculus
Klebsiella pneumoniae [4] = test: Antimicrobial activity against Klebsiella pneumoniae NCTC 13442 by broth microdilution method; format: functional
Outline: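 CLSI broth microdilution with direct colony suspension inoculum, per CLSI M07-A10. Reference strain taken from the NCTC collection.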

Klebsiella pneumoniae [5] = test: Antimicrobial activity against Klebsiella pneumoniae ATCC BAA-2473 by broth microdilution method; format: functional; outline: as §1
Klebsiella pneumoniae [6] = test: Antimicrobial activity against Klebsiella pneumoniae ATCC BAA-1904 by broth microdilution method; format: functional; outline: as §1
Klebsiella pneumoniae [7] = test: Antimicrobial activity against Klebsiella pneumoniae ATCC BAA-2472 by broth microdilution method; format: functional; outline: as §1
Klebsiella pneumoniae [8] = test: Antimicrobial activity against Klebsiella pneumoniae NCTC 13443 by broth microdilution method; format: functional; outline: as §1
Escherichia coli [9] = test: Antimicrobial activity against Escherichia coli ATCC BAA-2469 by broth microdilution method; format: functional; outline: as §1
Escherichia coli [10] = test: Antimicrobial activity against Escherichia coli ATCC BAA-2452 by broth microdilution method; format: functional; outline: as §1
Klebsiella pneumoniae [11] = test: Antimicrobial activity against Klebsiella pneumoniae ATCC BAA-1905 by broth microdilution method; format: functional; outline: as §1
Klebsiella pneumoniae [12] = test: Antimicrobial activity against Klebsiella pneumoniae NCTC 13439 by broth microdilution method; format: functional; outline: as §1
Klebsiella pneumoniae [13] = test: Antimicrobial activity against Klebsiella pneumoniae ATCC 13883 by broth microdilution method; format: functional; outline: as §1
Escherichia coli [14] = test: microbe, parasite or virus in culture; settings: ATCC 25922
[15] = test system: mammalian protein synthesis; test: Selectivity index, ratio of IC50 for inhibition of mammalian protein synthesis in rabbit reticulocyte lysate system incubated for 1 hr by mammalian cell-free transcription-translation assay to IC50 for Inhibition of bacterial protein synthesis in cell-free Escherichia coli; format: toxicity
Escherichia coli [16] = test: Inhibition of bacterial protein synthesis in cell-free Escherichia coli incubated for 1 hr and measured for every 20 mins by bacterial cell-free transcription-translation assay; format: functional; settings: Escherichia coli
Outline: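 E. coli cell-free coupled transcription-translation used a GFP gene in pEXP5-CT as template, started with 1 μg plasmid in 50 μL reactions. Feed buffer was added at 30 min, with incubation at 30 °C. Fluorescence (ex 475/em 520 nm) was read every 20 min. IC50 was taken at 1 h after feed addition from a four-parameter log(inhibitor)–response fit. Duplicates.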

Escherichia coli [17] = test: Antimicrobial activity against Escherichia coli ATCC BAA-2340 by broth microdilution method; format: functional; outline: as §1
Klebsiella pneumoniae [18] = test: Antimicrobial activity against Klebsiella pneumoniae ATCC BAA-2146 by broth microdilution method; format: functional; outline: as §1
[19] = Klebsiella pneumoniae, ATCC 43816, read-out: MIC

| Molecule | MIC (Klebsiella pneumoniae [1]) [µg/mL] | MIC (Klebsiella pneumoniae [1]; [19]) [µg/mL] | MIC (Enterobacter cloacae) [µg/mL] | MIC (Klebsiella pneumoniae [2]) [µg/mL] | IC50 [3] [µM] | MIC (Klebsiella pneumoniae [4]) [µg/mL] | MIC (Klebsiella pneumoniae [5]) [µg/mL] | MIC (Klebsiella pneumoniae [6]) [µg/mL] | MIC (Klebsiella pneumoniae [7]) [µg/mL] | MIC (Klebsiella pneumoniae [8]) [µg/mL] | MIC (Escherichia coli [9]) [µg/mL] | MIC (Escherichia coli [10]) [µg/mL] | MIC (Klebsiella pneumoniae [11]) [µg/mL] | MIC (Klebsiella pneumoniae [12]) [µg/mL] | MIC (Klebsiella pneumoniae [13]) [µg/mL] | MIC (Escherichia coli [14]) [µg/mL] | selectivity ratio at 1 h [15] | IC50 (Escherichia coli [16]) [µM] | MIC (Escherichia coli [17]) [µg/mL] | MIC (Klebsiella pneumoniae [18]) [µg/mL] |
| --- | --- | --- | --- | --- | --- | --- | --- | --- | --- | --- | --- | --- | --- | --- | --- | --- | --- | --- | --- | --- |
| N=C(N)NCC/C=C(\NC(=O)[C@H](CCCCN)NC(=O)[C@H](Cc1cnc[nH]1)NC(=O)[C@@H]1CCCN1C(=O)[C@@H](CCCN)NC(=O)CNC(=O)[C@@H](NC(=O)[C@@H](NC(=O)[C@@H](N)CCCCN)[C@@H](O)CN)[C@@H](O)CN)C(=O)N[C@@H](CCCCN)C(=O)NCCCCN | 4 (≈ 3.16 µM) | 4 (≈ 3.16 µM) | 4 (≈ 3.16 µM) | 4 (≈ 3.16 µM) | 10.3 | 8 (≈ 6.33 µM) | 4 (≈ 3.16 µM) | 2 (≈ 1.58 µM) | 4 (≈ 3.16 µM) | 4 (≈ 3.16 µM) | 4 (≈ 3.16 µM) | 8 (≈ 6.33 µM) | 4 (≈ 3.16 µM) | 2 (≈ 1.58 µM) | 4 (≈ 3.16 µM) | 8 (≈ 6.33 µM) | 16 | 0.63 | 8 (≈ 6.33 µM) | 2 (≈ 1.58 µM) |
| C[C@H](NC(=O)[C@@H](NC(=O)[C@@H](N)CCCCN)[C@@H](O)CN)C(=O)NCC(=O)N[C@H](CCCN)C(=O)N1CCC[C@H]1C(=O)N[C@@H](Cc1cnc[nH]1)C(=O)N[C@@H](CCCCN)C(=O)N/C(=C\CCNC(=N)N)C(=O)O |  | 4 (≈ 3.92 µM) | 4 (≈ 3.92 µM) | 8 (≈ 7.83 µM) | 168 | 4 (≈ 3.92 µM) | 4 (≈ 3.92 µM) | 4 (≈ 3.92 µM) | 4 (≈ 3.92 µM) | 4 (≈ 3.92 µM) | 16 (≈ 15.7 µM) | 16 (≈ 15.7 µM) | 8 (≈ 7.83 µM) | 4 (≈ 3.92 µM) | 4 (≈ 3.92 µM) | 16 (≈ 15.7 µM) | 300 | 0.55 | 16 (≈ 15.7 µM) | 4 (≈ 3.92 µM) |
| N=C(N)NCC/C=C(\NC(=O)[C@H](CCCCN)NC(=O)[C@H](Cc1cnc[nH]1)NC(=O)[C@@H]1CCCN1C(=O)[C@@H](CCCN)NC(=O)CNC(=O)[C@@H](NC(=O)[C@@H](NC(=O)[C@@H](N)CCCCN)[C@@H](O)CN)[C@@H](O)CN)C(=O)O (H-K[Dab(3S-OH)][Dab(3S-OH)]G[dOrn]PHK[ΔZArg]-OH) |  | 4 (≈ 3.75 µM) |  |  |  |  |  |  |  |  |  |  |  |  |  | 16 (≈ 15 µM) |  | 0.43 |  |  |
| C[C@H](NC(=O)/C(=C/CCNC(=N)N)NC(=O)[C@H](CCCCN)NC(=O)[C@H](Cc1cnc[nH]1)NC(=O)[C@@H]1CCCN1C(=O)[C@@H](CCCN)NC(=O)CNC(=O)[C@@H](NC(=O)[C@@H](NC(=O)[C@@H](N)CCCCN)[C@@H](O)CN)[C@@H](O)CN)C(=O)NCCCCN (H-K[Dab(3S-OH)][Dab(3S-OH)]G[dOrn]PHK[ΔZArg]A-{NH(CH2)4NH2}) |  | 8 (≈ 6.63 µM) |  |  |  |  |  |  |  |  |  |  |  |  |  | 8 (≈ 6.63 µM) |  | 1.04 |  |  |
| N=C(N)NCC/C=C(\NC(=O)[C@H](CCCCN)NC(=O)[C@H](Cc1cnc[nH]1)NC(=O)[C@@H]1CCCN1C(=O)[C@@H](CCCN)NC(=O)CNC(=O)[C@@H](NC(=O)[C@@H](NC(=O)[C@@H](N)CCCCN)[C@@H](O)CN)[C@@H](O)CN)C(=O)N[C@@H](CCCCN)C(=O)O (H-K[Dab(3S-OH)][Dab(3S-OH)]G[dOrn]PHK[ΔZArg]K-OH) |  | 4 (≈ 3.35 µM) |  |  |  |  |  |  |  |  |  |  |  |  |  | 16 (≈ 13.4 µM) |  | 0.36 |  |  |
| N=C(N)NCC/C=C(\NC(=O)[C@H](CCCCN)NC(=O)[C@H](Cc1cnc[nH]1)NC(=O)[C@@H]1CCCN1C(=O)[C@@H](CCCN)NC(=O)CNC(=O)[C@H](CCN)NC(=O)[C@@H](NC(=O)[C@@H](N)CCCCN)[C@@H](O)CN)C(=O)N[C@@H](CCCCN)C(=O)NCCCCN (H-K[Dab(3S-OH)][Dab]G[dOrn]PHK[ΔZArg]K-{NH(CH2)4NH2}) |  | 4 (≈ 3.2 µM) |  |  |  |  |  |  |  |  |  |  |  |  |  | 4 (≈ 3.2 µM) |  | 1.1 |  |  |
| C[C@H](O)[C@H](NC(=O)[C@@H](NC(=O)[C@@H](N)CCCCN)[C@@H](O)CN)C(=O)NCC(=O)N[C@H](CCCN)C(=O)N1CCC[C@H]1C(=O)N[C@@H](Cc1cnc[nH]1)C(=O)N[C@@H](CCCCN)C(=O)N/C(=C\CCNC(=N)N)C(=O)N[C@@H](CCCCN)C(=O)NCCCCN (H-K[Dab(3S-OH)][aThr]G[dOrn]PHK[ΔZArg]K-{NH(CH2)4NH2}) |  | 8 (≈ 6.4 µM) |  |  |  |  |  |  |  |  |  |  |  |  |  | 8 (≈ 6.4 µM) |  | 1 |  |  |
| N=C(N)NCC/C=C(\NC(=O)[C@H](CCCCN)NC(=O)[C@H](Cc1cnc[nH]1)NC(=O)[C@@H]1CCCN1C(=O)[C@@H](CCCN)NC(=O)CNC(=O)[C@@H](NC(=O)[C@H](CCN)NC(=O)[C@@H](N)CCCCN)[C@@H](O)CN)C(=O)N[C@@H](CCCCN)C(=O)NCCCCN (H-K[Dab][Dab(3S-OH)]G[dOrn]PHK[ΔZArg]K-{NH(CH2)4NH2}) |  | 64 (≈ 51.3 µM) |  |  |  |  |  |  |  |  |  |  |  |  |  | > 64 |  | 5.91 |  |  |
| CC[C@H](C)CCCCC(=O)N[C@@H](CCN)C(=O)N[C@H](C(=O)N[C@@H](CCN)C(=O)N[C@H]1CCNC(=O)[C@H]([C@@H](C)O)NC(=O)[C@H](CCN)NC(=O)[C@H](CCN)NC(=O)[C@H](CC(C)C)NC(=O)[C@@H](Cc2ccccc2)NC(=O)[C@H](CCN)NC1=O)[C@@H](C)O (X1-[Dab]T[Dab][Dab][Dab][dF]L[Dab][Dab]T; lactam 4-C) |  | 0.5 (≈ 0.415 µM) | 0.5 (≈ 0.415 µM) | 0.5 (≈ 0.415 µM) |  | 0.5 (≈ 0.415 µM) | 0.5 (≈ 0.415 µM) | 0.5 (≈ 0.415 µM) | 0.5 (≈ 0.415 µM) | 0.5 (≈ 0.415 µM) | 0.5 (≈ 0.415 µM) | 0.5 (≈ 0.415 µM) | 0.5 (≈ 0.415 µM) | 0.5 (≈ 0.415 µM) | 1 (≈ 0.831 µM) | 0.5 (≈ 0.415 µM) |  |  | 0.5 (≈ 0.415 µM) | 1 (≈ 0.831 µM) |
| CO/N=C(\C(=O)N[C@@H]1C(=O)N2C(C(=O)O)=C(CSc3nc(=O)c(O)nn3C)CS[C@H]12)c1csc(N)n1 [CEFTRIAXONE] |  | ≤ 0.125 | > 64 | > 64 |  | 8 (≈ 14.4 µM) | > 64 | > 64 | > 64 | > 64 | > 64 | > 64 | > 64 | > 64 | < 0.25 | < 0.25 |  |  | > 64 | > 64 |
| C[C@@H](O)[C@H]1C(=O)N2C(C(=O)O)=C(SCCNC=N)C[C@H]12 [IMIPENEM ANHYDROUS] |  | 1 (≈ 3.34 µM) | > 64 | > 64 |  | > 64 | > 64 | 64 (≈ 214 µM) | > 64 | > 64 | > 64 | > 64 | > 64 | 64 (≈ 214 µM) | 2 (≈ 6.68 µM) | 0.5 (≈ 1.67 µM) |  |  | 32 (≈ 107 µM) | > 64 |
| GENTAMICIN | 0.25 |  | > 64 | 2 |  | 0.25 | > 64 | 16 | > 64 | > 64 | > 64 | > 64 | 32 | 1 | 1 |  |  |  | 1 | > 64 |
